Blank lines part the entries; values can stand above or below the compound they belong to. The source made the active and inactive calls. No cut-off for these calls is given here.
Experiments:
[1] = Toxicity in Balb/c mouse xenografted with human MDA-MB-231 cells assessed as effect on body mass at 4 to 8 mg/kg, ip administered 3 times per week for 35 days; format: organism-based; conditions: in vivo, 840 h
Summary of the method: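 MDA-MB-231 tumors established in right flank of 6-week-old BALB/c nude mice; once established, 4 or 8 mg/kg compound in DMSO, or DMSO vehicle, injected intraperitoneally three times weekly. Body mass measured before each injection.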

[2] = Toxicity in Balb/c mouse xenografted with human KBtax cells assessed as serum ALT level at 8 mg/kg, ip administered 3 times per week and measured after 21 days (reference value: 32.7 +/- 4.8 IU/L); format: organism-based; conditions: in vivo, 504 h
[3] = Antitumour activity against human KBtax cells xenografted in Balb/c mouse assessed as reduction in tumour size at 8 mg/kg, ip administered 3 times per week and measured after 21 days (reference value: 1109 +/- 128.3 mm3); format: functional
[4] = Toxicity in Balb/c mouse xenografted with human KBtax cells assessed as serum AST level at 8 mg/kg, ip administered 3 times per week and measured after 21 days (reference value: 94.2 +/- 12.5 IU/L); format: organism-based; conditions: in vivo, 504 h
Homo sapiens [5] = organism: Homo sapiens; assay: Induction of mitotic arrest in human KBtax cells assessed as increase in cyclin-B1 expression at 30 to 60 nM after 24 hrs by immunoblotting analysis; format: functional, cell-based
NCI-H1975 [6] = assay: Antitumour activity against human NCI-H1975 cells xenografted in Balb/c mouse assessed as tumour size at 8 mg/kg, ip administered three times per week and measured on day 21 (reference value: 2153 +/- 126.3 mm3); format: functional
Summary of the method: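 H1975 tumours grown in the right flank of 6-week-old BALB/c nude mice. DMSO vehicle or 4 or 8 mg/kg compound in DMSO given ip three times weekly. Tumour volume calculated as 0.5W²L before each dose and compared on day 21.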

Homo sapiens [7] = organism: Homo sapiens; assay: Induction of morphological changes in human KBtax cells assessed as disruption of mitotic spindle arrangement at 30 nM after 6 hrs by DAPI staining based confocal microscopic analysis; format: functional, cell-based
Summary of the method: (§1)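 Cells exposed for 6 h, fixed in 3.7% paraformaldehyde, permeabilized with 0.1% Triton X-100. Stained with anti-α-tubulin (1:1000) overnight at 4 °C, FITC secondary 1 h at 37 °C, nuclei counterstained with DAPI. Imaged by confocal laser scanning microscopy.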

NCI-H1975 [8] = assay: Induction of apoptosis in human NCI-H1975 cells assessed as PARP cleavage at 25 to 50 nM after 24 hrs by immunoblotting analysis; format: functional, cell-based
CL1-0 [9] = assay: Induction of apoptosis in human CL1-0 cells assessed as increase in cytochrome c level in cytosol at 20 to 40 nM after 24 hrs by immunoblotting analysis; format: functional, cell-based
CL1-0 [10] = assay: Induction of mitotic arrest in human CL1-0 cells assessed as increase in cyclin B1 expression at 20 to 40 nM after 24 hrs by immunoblotting analysis; format: functional, cell-based
NCI-H1975 [11] = assay: Induction of mitotic arrest in human NCI-H1975 cells assessed as increase in cyclin B1 expression at 40 to 80 nM after 24 hrs by immunoblotting analysis; format: functional, cell-based
HT-29 = assay: Antiproliferative activity against human HT-29 cells assessed as reduction in cell viability after 72 hrs by MTS assay; format: functional, cell-based; conditions: HT-29, 72 h
Summary of the method: (§2)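 Cells plated at 2000/well, cultured overnight, then exposed to a range of compound concentrations for 72 h. MTS reagent added for 1–4 h at 37 °C and absorbance read at 490 nm. Cultured in RPMI 1640 or DMEM with 10% heat-inactivated FBS under 5% CO2. Data are the mean of three determinations.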

CL1-0 [12] = assay: Induction of morphological changes in human CL1-0 cells assessed as disruption of mitotic spindle arrangement at 20 nM after 6 hrs by DAPI staining based confocal microscopic analysis; format: functional, cell-based; summary of the method: as §1
CL1-0 [13] = assay: Induction of mitotic arrest in human CL1-0 cells assessed as cyclin A expression at 20 to 40 nM after 24 hrs by immunoblotting analysis; format: functional, cell-based
Tubulin (Sus scrofa) [14] = target: T1, Tubulin (Sus scrofa) (UniProt P02554+P02550); assay: Inhibition of porcine tubulin at 5 uM in presence of GTP measured every minute for 1 hr by microplate reader analysis; format: protein assay
SW-620 = assay: Antiproliferative activity against human SW620 cells assessed as reduction in cell viability after 72 hrs by MTS assay; format: functional, cell-based; conditions: SW-620, 72 h; summary of the method: as §2
CL1-0 [15] = assay: Cell cycle arrest in human CL1-0 cells assessed as increase in cell population at G2/M phase after 24 hrs by propidium iodide-staining based flow cytometry; format: functional
Summary of the method: (§3)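 Cells treated for 24 h, then trypsinized and fixed overnight in ice-cold 70% ethanol. Stained for 30 min with propidium iodide (10 µg/mL) plus RNase (20 µg/mL), and DNA content measured by flow cytometry. Mean ± SD.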

NCI-H1975 [16] = assay: Induction of apoptosis in human NCI-H1975 cells assessed as cleaved caspase 3 expression at 40 nM by immunoblotting analysis; format: functional, cell-based; conditions: TDE = time-dependent effect
Tubulin (Homo sapiens) [17] = target: T2, Tubulin (Homo sapiens) (UniProt P68371+Q9H4B7+P0DPH7+P68366+Q13509+Q71U36+P04350+Q3ZCM7+P07437+P68363+Q9BQE3+Q6PEY2+Q13885+Q9BVA1+Q9BUF5); assay: Induction of microtubule depolymerization in human CL1-0 cells at 20 nM after 6 hrs by DAPI staining based DAPI staining based confocal microscopic analysis; format: cell-based; summary of the method: as §1
CL1-0 [18] = assay: Induction of apoptosis in human CL1-0 cells assessed as cleaved caspase 3 expression at 20 nM by immunoblotting analysis; format: functional, cell-based; conditions: TDE = time-dependent effect
Tubulin (Homo sapiens) [19] = target: T2, Tubulin (Homo sapiens); assay: Binding affinity to tubulin (unknown origin) assessed as reduction in colchicine fluorescence after 1 hr in presence of colchicine by fluorescence based assay; format: protein-complex assay
Summary of the method: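 Tubulin (3 µM) mixed with colchicine (3 µM) and incubated with varying compound concentrations in PEM buffer, pH 6.9, for 1 h at 37 °C. Fluorescence read at ex 365/em 435 nm; mean ± SD.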

NCI-H1975 [20] = assay: Cell cycle arrest in human NCI-H1975 cells assessed as increase in cell population at sub-G1 phase after 24 hrs by propidium iodide-staining based flow cytometry; format: functional; summary of the method: as §3
Tubulin (Sus scrofa) [21] = target: T1, Tubulin (Sus scrofa); assay: Inhibition of porcine tubulin polymerization assessed as inhibition of formation of microtubule asters in centrosome after 8 mins immunofluorescence assay; format: protein assay
Summary of the method: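 Purified centrosomes incubated with compound, then with porcine tubulin in 80 mM PIPES, 1 mM MgCl2, 1 mM EGTA, 1 mM GTP, pH 6.8 for 8 min at 37 °C. Asters fixed in 1% glutaraldehyde and stained for α-tubulin. Fiber length measured on 20 asters per group; mean ± SD.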

Tubulin (Homo sapiens) [22] = target: T2, Tubulin (Homo sapiens); assay: Binding affinity to tubulin (unknown origin) assessed as increase complex formation with compound by SPR analysis; format: protein-complex assay
Summary of the method: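 Biotin-tubulin (50 µg/mL) captured on a streptavidin chip to about 3,000 RU, with remaining sites blocked by biocytin and a free flow cell as reference. Compound injected at different concentrations in HBS-EP+ (pH 7.4) at 25 °C. KD obtained from steady-state fitting.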

SAS = assay: Antiproliferative activity against human SAS cells assessed as reduction in cell viability after 72 hrs by MTS assay; format: functional, cell-based; summary of the method: as §2
NCI-H1975 [23] = assay: Induction of mitotic arrest in human NCI-H1975 cells assessed as cyclin A at 40 to 80 nM after 24 hrs by immunoblotting analysis; format: functional, cell-based

T1 sequence (P02550 whole entry, looked up): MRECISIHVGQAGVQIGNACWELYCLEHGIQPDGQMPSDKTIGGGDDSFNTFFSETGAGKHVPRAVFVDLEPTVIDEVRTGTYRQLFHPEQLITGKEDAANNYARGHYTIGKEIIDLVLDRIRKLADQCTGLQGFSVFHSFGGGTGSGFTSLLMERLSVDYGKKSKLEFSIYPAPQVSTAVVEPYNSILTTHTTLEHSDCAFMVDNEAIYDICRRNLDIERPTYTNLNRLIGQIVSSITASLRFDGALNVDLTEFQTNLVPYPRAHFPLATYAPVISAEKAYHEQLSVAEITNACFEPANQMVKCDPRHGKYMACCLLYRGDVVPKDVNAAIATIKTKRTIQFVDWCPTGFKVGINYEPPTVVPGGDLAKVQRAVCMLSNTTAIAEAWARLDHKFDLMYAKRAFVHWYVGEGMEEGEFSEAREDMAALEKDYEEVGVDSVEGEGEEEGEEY
T1 sequence (P02554 whole entry, looked up): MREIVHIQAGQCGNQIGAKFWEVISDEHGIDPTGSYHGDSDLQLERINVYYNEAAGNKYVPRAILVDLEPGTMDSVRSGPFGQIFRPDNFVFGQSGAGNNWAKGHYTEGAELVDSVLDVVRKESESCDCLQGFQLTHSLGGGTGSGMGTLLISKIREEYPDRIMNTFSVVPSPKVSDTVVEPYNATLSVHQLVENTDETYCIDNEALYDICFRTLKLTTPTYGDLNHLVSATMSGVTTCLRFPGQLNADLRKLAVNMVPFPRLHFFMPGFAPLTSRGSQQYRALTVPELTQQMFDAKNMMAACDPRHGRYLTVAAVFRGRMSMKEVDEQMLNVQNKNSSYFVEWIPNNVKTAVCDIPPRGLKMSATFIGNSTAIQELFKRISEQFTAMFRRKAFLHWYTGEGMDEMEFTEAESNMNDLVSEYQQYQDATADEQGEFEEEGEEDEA

Structure (SMILES): CCOC(=O)c1ccc2[nH]c(-c3cccc(F)c3)cc(=O)c2c1
Activity [1]: Non-Toxic
Activity [2]: 64 IU/L
Activity [3]: 528.4 mm3
Activity [4]: 120.7 IU/L
Activity (Homo sapiens [5]): Active
Activity (NCI-H1975 [6]): 972.5 mm3
Activity (Homo sapiens [7]): Active
Activity (NCI-H1975 [8]): Active

IC50 (HT-29): 48 nM
tubulin inhibition call (active/not active) (Tubulin (Sus scrofa) [14]): Active
IC50 (SW-620): 35 nM
Activity (Tubulin (Homo sapiens) [17]): Active
Activity (Tubulin (Homo sapiens) [19]): Dose-dependent effect
inhibition (Tubulin (Sus scrofa) [21]): Active
Activity (Tubulin (Homo sapiens) [22]): Dose-dependent effect
Structure (SMILES): CCOC(=O)c1ccc2nc(-c3ccccc3)cc(O)c2c1
Activity (CL1-0 [9]): Active
Activity (CL1-0 [10]): Active
Activity (NCI-H1975 [11]): Active
Activity (CL1-0 [12]): Active
Activity (CL1-0 [13]): inactive
Activity (CL1-0 [15]): Dose-dependent effect
Activity (NCI-H1975 [16]): Tde
Activity (CL1-0 [18]): Tde
Activity (NCI-H1975 [20]): Dose-dependent effect
IC50 (SAS): 78 nM
Activity (NCI-H1975 [23]): inactive
